These results are taken from ChEMBL document CHEMBL3232876, “Novel R-(+)-limonene-based thiosemicarbazones and their antitumor activity against human tumor cell lines” (Eur J Med Chem, 2014).

Structures are written as SMILES. Activity calls are given as the source filed them. The calls are words filed in the database; no cut-off is given here.

For data set [1], the system named is K562. The data set is described as follows: Growth inhibition of human K562 cells after 48 hrs by sulforhodamine B assay. Type of data set: functional. The following applies: K562, 48 h. A digest of the protocol:
(§1)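 Tumour lines from NCI and Vero from the Rio de Janeiro Cell Bank, grown in RPMI 1640 with 5% fetal bovine serum, with penicillin:streptomycin added to experimental cultures. Each compound was tested at four 10-fold dilutions; sulforhodamine B staining at time zero and 48 h. Proliferation was calculated against T0 and drug-free controls, and GI50 came from sigmoidal regression of the concentration-response curves. Representative experiment in triplicate.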

For data set [2], the system named is MCF7. The experiment in a line: Growth inhibition of human MCF7 cells after 48 hrs by sulforhodamine B assay. It is filed as functional. The following applies: MCF7, 48 h. Summed up: as §1
Data set [3] can be described thus: Growth inhibition of human OVCAR3 cells after 48 hrs by sulforhodamine B assay. It is filed as functional. The following applies: OVCAR-3, 48 h. A digest of the protocol: as §1
For data set [4], the system named is U-251. The data set is described as follows: Growth inhibition of human U251 cells after 48 hrs by sulforhodamine B assay. Particulars: U-251, 48 h. It is filed as functional. A digest of the protocol: as §1
The nature of data set [5]: Growth inhibition of human NCI-ADR-RES cells after 48 hrs by sulforhodamine B assay. Type of data set: functional. A digest of the protocol:
as §1

Data set [6] has as its system 786-0. The experiment in a line: Growth inhibition of human 786-0 cells after 48 hrs by sulforhodamine B assay. Type of data set: functional. Particulars: 786-0, 48 h. A digest of the protocol: as §1
Data set [7] relates to NCI-H460. The experiment in a line: Growth inhibition of human NCI-H460 cells after 48 hrs by sulforhodamine B assay. Type of data set: functional. The following applies: NCI-H460, 48 h. A digest of the protocol: as §1
Data set [8] in a line: Growth inhibition of human UACC62 cells after 48 hrs by sulforhodamine B assay. It is filed as functional. The following applies: UACC-62, 48 h. A digest of the protocol:
as §1

Data set [9] has as its system PC-3. The experiment in a line: Cytotoxicity against human PC3 cells assessed as cell death after 48 hrs by sulforhodamine B assay. It is filed as functional. A digest of the protocol: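 NCI-supplied tumour cells in RPMI 1640 with 5% fetal bovine serum; experimental cultures also had penicillin:streptomycin. Cells were exposed for 48 h to four 10-fold concentrations (0.25 to 250 […]), with readings at time zero and at 48 h. LC50 (concentration giving 50% cell death) came from sigmoidal regression of concentration–response curves.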

Data set [10] concerns HT-29. The experiment in a line: Growth inhibition of human HT-29 cells after 48 hrs by sulforhodamine B assay. Type of data set: functional. The following applies: HT-29, 48 h. Summed up:
as §1

Data set [11] has as its system Vero. The data set is described as follows: (§2) Growth inhibition of African green monkey Vero cells after 48 hrs by sulforhodamine B assay. It is filed as cell-based. The following applies: chlorocebus sabaeus, vero, 48 h. A digest of the protocol:
as §1

A short description of data set [12]: as §2. Type of data set: cell-based. The following applies: chlorocebus sabaeus, Vero cells. A digest of the protocol: as §1
The test system of data set [13] is PC-3. The experiment in a line: Growth inhibition of human PC3 cells after 48 hrs by sulforhodamine B assay. Type of data set: functional. The following applies: PC-3, 48 h. Summed up:
as §1

The nature of data set [14]: Ratio of compound GI50 to paclitaxel GI50 for African green monkey Vero cells. The following applies: chlorocebus sabaeus, read-out: RatioGI50. Type of data set: ADME, cell-based.

On to `CC1=CC[C@H](C(C)(C)NC(=S)N/N=C/c2ccc(N(C)C)cc2)CC1`, for which the GI50 was 22.6 µM in data set [1]; 26.8 µM in data set [2]; above 100 µM in data set [3]; 57.7 µM in data set [4]; above 100 µM in data set [5]; 87 µM in [6]. Besides, the GI50 in [7] was 53.4 µM; in data set [8] it was 45.1 µM; in [10], 46.5 µM; in data set [13] it was below 0.04 µM. Further, the TGI in data set [1], in [2], in data set [3], in [4], in data set [5] and in data set [6] was above 100 µM each time. Moreover, the TGI in [7] is above 100 µM; in [8] it was above 100 µM; in data set [10], above 100 µM; in [11] it was above 100 µM; in [13], below 0.7 µM. Also, the outcome in data set [9] was Active. Besides, in data set [12], the GI50 at 48 h came out at 75.6 µM.
Consider `COc1ccc(/C=N/NC(=S)NC(C)(C)[C@H]2CC=C(C)CC2)cc1`, for which the 50% growth inhibitory concentration (GI50) in data set [1] was 1.5 µM; in [2] it was 31.2 µM; in [3], 7.9 µM; in data set [4], 11.4 µM; in [5], 43.8 µM; in [6], 8.9 µM. For the same compound, the GI50 in data set [7] was 22.5 µM; in data set [8] it was 13.3 µM; in [10] it was 8.4 µM; in [13] it was below 0.04 µM. Besides, the TGI in data set [1] is 30.7 µM; in data set [2] it was 37.7 µM; in data set [3] it was 21.2 µM; in data set [4], 71.9 µM; in data set [5], 50.4 µM; in data set [6], 29.6 µM. Besides, the TGI in data set [7] worked out at 47.8 µM; in data set [8], 70.4 µM; in [10], 33.6 µM; in data set [11] it was 70.1 µM; in [13], 1.2 µM. Further, in data set [9], the result was Active. Besides, the GI50 at 48 h in data set [12] was 12.2 µM.
In the case of `CC1=CC[C@H](C(C)(C)NC(=S)N/N=C/c2ccccc2[N+](=O)[O-])CC1`, the 50% growth inhibitory concentration (GI50) is 0.3 µM in [1]; 1.2 µM in [2]; 8.5 µM in data set [3]; 20.2 µM in [4]; 19.2 µM in data set [5]; 68.5 µM in data set [6]. Further, the GI50 in data set [7] was determined as 5 µM; in data set [8], 10.6 µM; in data set [10], 7.9 µM; in data set [13], 1.7 µM. The total growth inhibition concentration (TGI) was above 100 µM in [1]; 94.7 µM in data set [2]; 25.8 µM in data set [3]; above 100 µM in data set [4]; above 100 µM in data set [5]; above 100 µM in data set [6]. Further, the TGI is 32.7 µM in [7]; 92.2 µM in data set [8]; 70.8 µM in data set [10]; above 100 µM in data set [11]; 6.4 µM in data set [13]. In addition, the outcome in data set [9] was Active. In [12], this compound yielded a GI50 at 48 h of 21.6 µM.
For the compound `CC1=CC[C@H](C(C)(C)NC(=S)N/N=C/c2ccccc2O)CC1`, the concentration for 50% growth inhibition (GI50) is 0.8 µM in [1]; 2.2 µM in [2]; 5.5 µM in data set [3]; 6.4 µM in data set [4]; 3.7 µM in data set [5]; 4.6 µM in [6]. Besides, the GI50 in data set [7] was 1.9 µM; in [8] it was 2.8 µM; in data set [10], 10.9 µM; in data set [13] it was below 0.04 µM. Moreover, the TGI in data set [1] was above 100 µM; in [2], 17.5 µM; in data set [3] it was 11.8 µM; in data set [4] it was 10.6 µM; in data set [5], 10.9 µM; in data set [6], 12.1 µM. Also, the TGI is 8.4 µM in data set [7]; 10.8 µM in data set [8]; 16.6 µM in data set [10]; 11.2 µM in data set [11]; 0.9 µM in data set [13]. For the same compound, the CC50 in data set [9] (PC-3, 48 h, read-out: LC50 (the source's name)) came out at 12.3 µM. In addition, the selectivity ratio in data set [14] amounted to 100. Moreover, in [12], the concentration for 50% growth inhibition (GI50) at 48 h was determined as 3.1 µM.
